In ChEMBL document CHEMBL5724801, “EUbOPEN Chemogenomics Library - Multiplex” (2024):
Values joined by “and” are separate entries in the source; they are usually repeats but may differ in a detail not shown here. Equal values may be shown once.

System: U2OS
Assay: Multiplex assay against U2OS
Type: toxicity, cell-based
Details: human
How it was run: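 Cells stained live at seeding with Hoechst33342, BioTracker Green Microtubule Cytoskeleton Dye, MitoTracker Red and Annexin V Alexa Fluor 680 were imaged on a CQ1 microscope at 37°C and 5% CO2 after compound addition. Their classification by CellPathfinder machine-learning gating ran from Hoechst high-intensity objects versus normal cells, to healthy, pyknosed or fragmented nuclei among normal cells, to mitotic or apoptotic among pyknosed cells. Tubulin, mitochondrial-mass and membrane-permeability phenotypes are per cents of healthy-nucleus cells.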

[1] = 12 h, 1 µM, compound concentration 1 uM
[2] = 12 h, 10 µM, compound concentration 10 uM
[3] = 24 h, 1 µM, compound concentration 1 uM
[4] = 24 h, 10 µM, compound concentration 10 uM
[5] = 48 h, 1 µM, compound concentration 1 uM
[6] = 48 h, 10 µM, compound concentration 10 uM

CC(C)(C)c1ccc(CSc2cnn(C(C)(C)C)c(=O)c2Cl)cc1 [PYRIDABEN]
Population Apoptotic (%) [1]: 79% and 63%
Population Fragmented Nuclei (%) [1]: 28% and 11%
Population Healthy Nuclei (%) [1]: 61% and 81%
Population Hoechst High Intensity Objects (%) [1]: 3% and 0%
Population Membrane Permeable-Phenotype (%) [1]: 3% and 4%
Population Mitochondria Different-Phenotype (%) [1]: 1%
Population Mitotic Cells (%) [1]: 20% and 36%
Population Normal (%) [1]: 97% and 99%
Population Pyknosed Nuclei (%) [1]: 9% and 7%
Population Tubulin-Different-Phenotype (%) [1]: 2% and 3%
Total Cell Count [1]: 267 and 152
Population Apoptotic (%) [2]: 83% and 87%
Population Fragmented Nuclei (%) [2]: 28% and 15%
Population Healthy Nuclei (%) [2]: 57% and 73%
Population Hoechst High Intensity Objects (%) [2]: 1% and 0%
Population Membrane Permeable-Phenotype (%) [2]: 5%
Population Mitochondria Different-Phenotype (%) [2]: 5% and 2%
Population Mitotic Cells (%) [2]: 16% and 12%
Population Normal (%) [2]: 98% and 100%
Population Pyknosed Nuclei (%) [2]: 14% and 11%
Population Tubulin-Different-Phenotype (%) [2]: 3% and 2%
Total Cell Count [2]: 209 and 141
Population Apoptotic (%) [3]: 83% and 100%
Population Fragmented Nuclei (%) [3]: 28% and 19%
Population Healthy Nuclei (%) [3]: 58% and 75%
Population Hoechst High Intensity Objects (%) [3]: 1% and 2%
Population Membrane Permeable-Phenotype (%) [3]: 4% and 3%
Population Mitochondria Different-Phenotype (%) [3]: 1%
Population Mitotic Cells (%) [3]: 16% and 0%
Population Normal (%) [3]: 98% and 97%
Population Pyknosed Nuclei (%) [3]: 13% and 5%
Population Tubulin-Different-Phenotype (%) [3]: 1%
Total Cell Count [3]: 286 and 186
Population Apoptotic (%) [4]: 80%
Population Fragmented Nuclei (%) [4]: 22% and 19%
Population Healthy Nuclei (%) [4]: 61% and 68%
Population Hoechst High Intensity Objects (%) [4]: 2% and 1%
Population Membrane Permeable-Phenotype (%) [4]: 8% and 6%
Population Mitochondria Different-Phenotype (%) [4]: 3% and 1%
Population Mitotic Cells (%) [4]: 19% and 20%
Population Normal (%) [4]: 97% and 98%
Population Pyknosed Nuclei (%) [4]: 15% and 12%
Population Tubulin-Different-Phenotype (%) [4]: 6% and 2%
Total Cell Count [4]: 234 and 167
Population Apoptotic (%) [5]: 76% and 84%
Population Fragmented Nuclei (%) [5]: 26% and 19%
Population Healthy Nuclei (%) [5]: 63% and 70%
Population Hoechst High Intensity Objects (%) [5]: 3% and 6%
Population Membrane Permeable-Phenotype (%) [5]: 6% and 5%
Population Mitochondria Different-Phenotype (%) [5]: 3%
Population Mitotic Cells (%) [5]: 23% and 15%
Population Normal (%) [5]: 96% and 93%
Population Pyknosed Nuclei (%) [5]: 9%
Population Tubulin-Different-Phenotype (%) [5]: 3% and 2%
Total Cell Count [5]: 361 and 212
Population Apoptotic (%) [6]: 90% and 95%
Population Fragmented Nuclei (%) [6]: 20% and 16%
Population Healthy Nuclei (%) [6]: 64% and 70%
Population Hoechst High Intensity Objects (%) [6]: 4% and 3%
Population Membrane Permeable-Phenotype (%) [6]: 9% and 5%
Population Mitochondria Different-Phenotype (%) [6]: 4% and 6%
Population Mitotic Cells (%) [6]: 10% and 4%
Population Normal (%) [6]: 95% and 96%
Population Pyknosed Nuclei (%) [6]: 14% and 13%
Population Tubulin-Different-Phenotype (%) [6]: 6% and 4%
Total Cell Count [6]: 280 and 191

O=C(Nc1ccccc1Br)N[C@@H]1CCN(c2ccc(C(F)(F)F)cn2)C1 [SB-705498]
Population Apoptotic (%) [1]: 38.89% and 33.33%
Population Fragmented Nuclei (%) [1]: 1.94% and 6.43%
Population Healthy Nuclei (%) [1]: 84.95% and 83.04%
Population Hoechst High Intensity Objects (%) [1]: 0%
Population Membrane Permeable-Phenotype (%) [1]: 1.14% and 2.82%
Population Mitochondria Different-Phenotype (%) [1]: 0% and 3.52%
Population Mitotic Cells (%) [1]: 61.11% and 66.67%
Population Normal (%) [1]: 100%
Population Pyknosed Nuclei (%) [1]: 13.11% and 10.53%
Population Tubulin-Different-Phenotype (%) [1]: 0.86% and 0%
Total Cell Count [1]: 412 and 171
Population Apoptotic (%) [2]: 43.24% and 36.84%
Population Fragmented Nuclei (%) [2]: 0.5% and 3.7%
Population Healthy Nuclei (%) [2]: 90.35% and 82.22%
Population Hoechst High Intensity Objects (%) [2]: 0%
Population Membrane Permeable-Phenotype (%) [2]: 0.55% and 5.41%
Population Mitochondria Different-Phenotype (%) [2]: 0% and 21.62%
Population Mitotic Cells (%) [2]: 56.76% and 63.16%
Population Normal (%) [2]: 100%
Population Pyknosed Nuclei (%) [2]: 9.16% and 14.07%
Population Tubulin-Different-Phenotype (%) [2]: 1.64% and 3.6%
Total Cell Count [2]: 404 and 135
Population Apoptotic (%) [3]: 45.28% and 27.59%
Population Fragmented Nuclei (%) [3]: 2.03% and 4.69%
Population Healthy Nuclei (%) [3]: 88.17% and 81.69%
Population Hoechst High Intensity Objects (%) [3]: 0.18% and 0%
Population Membrane Permeable-Phenotype (%) [3]: 0.21% and 2.87%
Population Mitochondria Different-Phenotype (%) [3]: 0% and 10.34%
Population Mitotic Cells (%) [3]: 54.72% and 72.41%
Population Normal (%) [3]: 99.82% and 100%
Population Pyknosed Nuclei (%) [3]: 9.8% and 13.62%
Population Tubulin-Different-Phenotype (%) [3]: 0.84% and 0%
Total Cell Count [3]: 542 and 213
Population Apoptotic (%) [4]: 39.24% and 21.05%
Population Fragmented Nuclei (%) [4]: 0.86% and 1.8%
Population Healthy Nuclei (%) [4]: 85.49% and 86.83%
Population Hoechst High Intensity Objects (%) [4]: 0%
Population Membrane Permeable-Phenotype (%) [4]: 1.82% and 4.14%
Population Mitotic Cells (%) [4]: 60.76% and 78.95%
Population Normal (%) [4]: 100%
Population Pyknosed Nuclei (%) [4]: 13.64% and 11.38%
Population Tubulin-Different-Phenotype (%) [4]: 2.83% and 1.38%
Population Apoptotic (%) [5]: 41.75% and 51.28%
Population Fragmented Nuclei (%) [5]: 3.31% and 2.67%
Population Healthy Nuclei (%) [5]: 86.67% and 86.93%
Population Hoechst High Intensity Objects (%) [5]: 0%
Population Membrane Permeable-Phenotype (%) [5]: 0.9% and 2.76%
Population Mitochondria Different-Phenotype (%) [5]: 0% and 4.29%
Population Mitotic Cells (%) [5]: 58.25% and 48.72%
Population Normal (%) [5]: 100%
Population Pyknosed Nuclei (%) [5]: 10.02% and 10.4%
Population Tubulin-Different-Phenotype (%) [5]: 0.9% and 0.92%
Total Cell Count [5]: 1028 and 375
Population Apoptotic (%) [6]: 52.22% and 32.26%
Population Fragmented Nuclei (%) [6]: 1.85% and 1.83%
Population Healthy Nuclei (%) [6]: 89.37% and 86.81%
Population Hoechst High Intensity Objects (%) [6]: 0.1% and 0%
Population Membrane Permeable-Phenotype (%) [6]: 1.09% and 4.64%
Population Mitochondria Different-Phenotype (%) [6]: 0.22% and 8.02%
Population Mitotic Cells (%) [6]: 47.78% and 67.74%
Population Normal (%) [6]: 99.9% and 100%
Population Pyknosed Nuclei (%) [6]: 8.78% and 11.36%
Population Tubulin-Different-Phenotype (%) [6]: 2.07% and 1.27%

CCCC(CCC)C(=O)O [VALPROIC ACID]
Population Apoptotic (%) [1]: 72% and 66%
Population Fragmented Nuclei (%) [1]: 28% and 14%
Population Healthy Nuclei (%) [1]: 63% and 77%
Population Hoechst High Intensity Objects (%) [1]: 6% and 2%
Population Membrane Permeable-Phenotype (%) [1]: 9% and 8%
Population Mitochondria Different-Phenotype (%) [1]: 7% and 3%
Population Mitotic Cells (%) [1]: 27% and 33%
Population Normal (%) [1]: 93% and 97%
Population Pyknosed Nuclei (%) [1]: 8%
Population Tubulin-Different-Phenotype (%) [1]: 8% and 6%
Population Apoptotic (%) [2]: 77% and 85%
Population Fragmented Nuclei (%) [2]: 30% and 21%
Population Healthy Nuclei (%) [2]: 66% and 70%
Population Hoechst High Intensity Objects (%) [2]: 4% and 0%
Population Membrane Permeable-Phenotype (%) [2]: 6% and 4%
Population Mitochondria Different-Phenotype (%) [2]: 3% and 4%
Population Mitotic Cells (%) [2]: 22% and 14%
Population Normal (%) [2]: 95% and 100%
Population Pyknosed Nuclei (%) [2]: 3% and 7%
Population Tubulin-Different-Phenotype (%) [2]: 4%
Population Apoptotic (%) [3]: 84% and 100%
Population Fragmented Nuclei (%) [3]: 24% and 17%
Population Healthy Nuclei (%) [3]: 66% and 74%
Population Hoechst High Intensity Objects (%) [3]: 6% and 3%
Population Membrane Permeable-Phenotype (%) [3]: 9%
Population Mitochondria Different-Phenotype (%) [3]: 6% and 2%
Population Mitotic Cells (%) [3]: 16% and 0%
Population Normal (%) [3]: 93% and 96%
Population Pyknosed Nuclei (%) [3]: 8%
Population Tubulin-Different-Phenotype (%) [3]: 9% and 7%
Population Apoptotic (%) [4]: 83% and 100%
Population Fragmented Nuclei (%) [4]: 25% and 17%
Population Healthy Nuclei (%) [4]: 71% and 78%
Population Hoechst High Intensity Objects (%) [4]: 2% and 0%
Population Membrane Permeable-Phenotype (%) [4]: 4% and 8%
Population Mitochondria Different-Phenotype (%) [4]: 3% and 4%
Population Mitotic Cells (%) [4]: 16% and 0%
Population Normal (%) [4]: 97% and 100%
Population Pyknosed Nuclei (%) [4]: 3% and 4%
Population Tubulin-Different-Phenotype (%) [4]: 3% and 5%
Population Apoptotic (%) [5]: 76% and 91%
Population Fragmented Nuclei (%) [5]: 20% and 16%
Population Healthy Nuclei (%) [5]: 69% and 72%
Population Hoechst High Intensity Objects (%) [5]: 3%
Population Membrane Permeable-Phenotype (%) [5]: 7% and 8%
Population Mitochondria Different-Phenotype (%) [5]: 5%
Population Mitotic Cells (%) [5]: 23% and 8%
Population Normal (%) [5]: 96%
Population Pyknosed Nuclei (%) [5]: 9% and 11%
Population Tubulin-Different-Phenotype (%) [5]: 5% and 6%
Population Apoptotic (%) [6]: 91% and 93%
Population Fragmented Nuclei (%) [6]: 20%
Population Healthy Nuclei (%) [6]: 71%
Population Hoechst High Intensity Objects (%) [6]: 2% and 1%
Population Membrane Permeable-Phenotype (%) [6]: 3% and 9%
Population Mitochondria Different-Phenotype (%) [6]: 2%
Population Mitotic Cells (%) [6]: 8% and 6%
Population Normal (%) [6]: 97% and 98%
Population Pyknosed Nuclei (%) [6]: 7%
Population Tubulin-Different-Phenotype (%) [6]: 1% and 4%
